Measured values reported in PubChem BioAssay AID504826 (Southern Research Specialized Biocontainment Screening …, 2011).

test system: HEp-2 viability, luminescence (CellTiter-Glo); experiment: HEp-2 cell cytotoxicity, dose response, cytotoxicity control for RSV antiviral project, synthesized compounds, set 9 (AID 504826)
How it was run: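 Assay system: uninfected HEp-2 human cells, ATP-based viability. Input: 10,595 cells/well. Times: compound exposure six days at 37 °C, 5% CO2. Technique: ATP luminescence (CellTiter-Glo). Controls: cell-only wells as 100% viability reference. Compound dosing: Eight-point twofold dilution series, 0.5% DMSO final. Evaluation: % viability and fitted CC50. Replicates: triplicate.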

Structure (SMILES)	CC50 [µM]
COCCCNC(=O)c1ccc(Cn2c(=O)c3ccccc3n(Cc3ccc(C(F)(F)F)cc3)c2=O)cc1	95.7
COCCCNC(=O)c1ccc(Cn2c(=O)c3ccccc3n(Cc3ccc(C)c(C(F)(F)F)c3)c2=O)cc1	75.2
COCCCNC(=O)c1ccc(Cn2c(=O)c3ccccc3n(Cc3ccc(OC)cc3)c2=O)cc1	121
COCCCNC(=O)c1ccc(Cn2c(=O)c3ccccc3n(Cc3ccc(Br)cc3)c2=O)cc1	126
Cc1ccc(C)c(NC(=O)[C@@H]2CCCN2S(=O)(=O)c2cccc3cccnc23)c1	25
COc1ccccc1CNC(=O)C1CCN(S(=O)(=O)c2cccc3nonc23)CC1	146
COCCCNC(=O)c1ccc(Cn2c(=O)c3ccccc3n(Cc3ccc([N+](=O)[O-])cc3)c2=O)cc1	115
